Screens from PubChem BioAssay.
GPR7 antagonist: human neuropeptides B/W receptor 1 antagonism; inhibition, % at 4.4 µM; AID 1861; 290,000 tested, 1.1% active; GPR7-expressing cells, fluorescence antagonist assay; P48145; in the data active = inhibition above about 16%, passing the limit was not always enough;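 also: cells stimulated with the agonist NPW; 0% = agonist with vehicle and 100% = vehicle without agonist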
zfTRPN1 agonist: activates the zebrafish TRPN1 channel. activation, % at 3 µM. 220,000 tested, 0.18% active. HEK293 zebrafish TRPN1-YFP, Fluo-8 calcium fluorescence; 100% = response to 87 µM carbachol;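 active = activation above its plate's cutoff, the mean activation of test wells on that plate plus 3 SD, cut at about 19% in these data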;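 also: 0% = DMSO alone and 100% = 87 µM carbachol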
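Assay system: Zebrafish TRPN1-YFP in HEK293 cells | Incubation: Dye loading 1 h at 37 °C, then 30 min room temperature | Measured by: Kinetic Fluo-8 fluorescence, ex 470-495, em 515-575 nm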
TAAR1 ag: human TAAR1 agonism; Q96RJ0; CHO RD-HGA16 TAAR1, Fluo-8 calcium fluorescence; vehicle wells 0%, saturating PEA agonist 100%; activation, % at 3 µM; AID 624467; 360,000 tested, 0.99% active;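 active = activation above the mean activation of all test compounds in the run plus 3 SD, cut at about 38% in these data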
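Test system: RD-HGA16 (CHO) cells co-expressing Gα16 and hTAAR1 / Benchmarks: DMSO vehicle as 0%, PEA at EC100 as 100% / Repeats: no replicates (n 1) / Measure: % activation from peak over basal fluorescence ratio, DMSO-to-PEA scaled / Timing: 17-24 h plating, Fluo-8 75 min 37 °C, 30 min RT / Technique: kinetic Fluo-8 calcium fluorescence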
LANA-H2A inh: blocks KSHV LANA binding to histone H2A/H2B. cell-free LANA-H2A/H2B peptide, fluorescence polarization. Q9QR71. inhibition, % (test concentration not listed). AID 2629. 320,000 tested, 0.6% active; in the data active = inhibition mostly above about 10%, no sharp cut-off; inactive = mostly below about 6.7%
Target sequence (Q9QR71 whole entry, looked up): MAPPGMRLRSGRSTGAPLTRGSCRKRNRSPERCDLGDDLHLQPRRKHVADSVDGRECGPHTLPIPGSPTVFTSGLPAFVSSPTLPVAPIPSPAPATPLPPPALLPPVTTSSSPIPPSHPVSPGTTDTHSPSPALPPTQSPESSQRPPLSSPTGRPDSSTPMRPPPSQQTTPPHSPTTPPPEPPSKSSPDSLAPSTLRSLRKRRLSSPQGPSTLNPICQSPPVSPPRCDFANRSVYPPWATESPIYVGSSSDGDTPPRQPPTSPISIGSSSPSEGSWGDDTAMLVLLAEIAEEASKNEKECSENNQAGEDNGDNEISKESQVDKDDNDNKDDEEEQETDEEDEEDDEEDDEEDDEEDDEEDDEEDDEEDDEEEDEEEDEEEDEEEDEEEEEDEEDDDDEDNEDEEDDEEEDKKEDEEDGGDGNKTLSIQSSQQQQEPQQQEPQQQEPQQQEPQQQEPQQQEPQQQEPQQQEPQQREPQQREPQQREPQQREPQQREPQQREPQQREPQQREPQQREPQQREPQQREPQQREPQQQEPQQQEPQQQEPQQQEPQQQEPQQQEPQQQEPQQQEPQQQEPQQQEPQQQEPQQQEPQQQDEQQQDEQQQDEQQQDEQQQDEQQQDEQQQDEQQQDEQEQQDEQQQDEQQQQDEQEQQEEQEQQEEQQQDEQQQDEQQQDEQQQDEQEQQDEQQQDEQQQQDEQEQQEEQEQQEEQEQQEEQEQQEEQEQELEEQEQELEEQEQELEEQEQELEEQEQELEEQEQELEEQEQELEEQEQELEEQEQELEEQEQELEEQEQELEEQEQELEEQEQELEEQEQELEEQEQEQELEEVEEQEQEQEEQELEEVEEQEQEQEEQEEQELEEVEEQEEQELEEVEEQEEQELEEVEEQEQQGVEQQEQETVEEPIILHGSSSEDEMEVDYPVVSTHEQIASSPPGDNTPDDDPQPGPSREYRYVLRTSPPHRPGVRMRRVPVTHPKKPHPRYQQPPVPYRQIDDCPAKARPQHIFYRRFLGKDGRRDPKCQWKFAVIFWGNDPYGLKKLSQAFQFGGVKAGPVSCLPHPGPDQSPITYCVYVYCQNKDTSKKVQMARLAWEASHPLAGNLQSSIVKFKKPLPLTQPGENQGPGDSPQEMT
TRPML3 ag: agonists of human TRPML3 channel; Q8TDD5; HEK293 TRPML3-YFP, Fluo-8 calcium fluorescence; 100% = the carbachol control signal; activation, % at 3 µM; 220,000 tested, 0.29% active; AID 1448;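 active = activation above its plate's cutoff, the mean activation of the plate's test wells plus 3 SD, cut at about 12% in these data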;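 also: 0% = DMSO only wells and 100% = carbachol wells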
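system = HEK293 cells stably carrying human TRPML3-YFP | doses = one concentration, 3 µM nominal, 0.3% DMSO | timing = dye loading 1 h 37 °C then 30 min ambient, 125 s read | detection = Fluo-8 calcium dye fluorescence, ex 470-495, em 515-575 nm | benchmarks = high control carbachol 87 µM, low control DMSO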
TAAR1 antagonist: human TAAR1 antagonism | AID 624466 | inhibition, % at 3 µM | 360,000 tested, 1.5% active | CHO RD-HGA16 TAAR1, Fluo-8 calcium fluorescence, antagonist;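 active = inhibition above a per-plate cutoff, the mean inhibition of test compounds on that plate plus 3 SD, cut at about 49% in these data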;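 also: 0% = DMSO plus EC80 beta-PEA response and 100% = DMSO alone without agonist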
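Test system: RD-HGA16 CHO cells with stable hTAAR1 and Gα16 / Probe or stimulus: EC80 β-phenethylamine stimulus / Times: seeding 17-24 h prior, 75-min 37 °C, 30-min RT dye loading / Detection: Fluo-8 calcium-sensitive fluorescence / Read-out basis: % inhibition scaled between DMSO and EC80 PEA controls / Repeats: singlicate, one well per test compound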
An asterisk follows results filed as active; . = no result given; + = active, no number. Compounds with a hit are over-represented: about 3.4% of the library has one in this group of screens.

SMILES	GPR7 antagonist	zfTRPN1 agonist	TAAR1 ag	LANA-H2A inh	TRPML3 ag	TAAR1 antagonist
CC(C)CCNC(=S)Nc1ccc([N+](=O)[O-])cc1	21.9*	24.3*	6.4	1.5	13.5*	28.2
Cc1ccc(N(CC(=O)N2CCCCCC2)S(C)(=O)=O)c(C)c1	.	.	1.1	.	.	-6.0
COC(=O)c1ccc2c(=O)n(CCCCCC(=O)NC3CCCCC3)c(=O)[nH]c2c1	.	.	0.1	.	.	12.4
CC(=O)C1=C(C)N(Cc2ccc(Br)cc2)C(=S)NC1c1ccc(F)cc1 (stereo not given)	.	.	2.9	.	.	2.4
COc1ccc(NC(=O)N(C)C[C@H]2OCc3cn(nn3)CCCC(=O)N([C@H](C)CO)C[C@@H]2C)cc1	.	.	2.0	.	.	7.4
N#CC1=C(N)SC(N)=C(C#N)C1Cc1ccccc1	-1.5	1.8	42.6*	-3.4	0.3	37.7
COc1cccc(NC(=O)C(=O)N/N=C/c2cc(C)n(-c3ccc(Cl)c(Cl)c3)c2C)c1	-9.4	-0.7	-1.1	-0.6	0.2	14.2
O=c1ccc2cccc([N+](=O)[O-])c2[nH]1	.	.	0.7	.	.	-6.7
CC(NC(=O)COc1ccccc1)C1COc2ccccc2O1 (stereo not given)	-3.7	-0.8	10.9	-1.0	-0.9	9.1
O=C(N/N=C/c1cn(-c2ccccc2)nc1-c1cccs1)c1ccncc1	-2.1	2.4	11.8	3.4	-0.1	49.5*
CCOc1ccccc1N1CCN(C(=O)c2ccncc2)CC1	-3.5	-0.4	2.8	-8.6	-1.1	1.0
COc1ccccc1CCn1cnc(-c2cccc(Br)c2)c1CC(C)C	.	.	21.9	.	.	29.6
CCOCCCNC(=S)N1CCN(CC)CC1	8.1	-0.2	1.9	2.6	1.1	6.9
CC(=O)Nc1c([N+](=O)[O-])cc2c3c(cccc13)CC2	.	.	1.1	.	.	-12.0
Nc1[nH]c(C(=O)c2ccccc2)c(-c2ccccc2Br)c1C(=O)c1cccs1	.	.	-0.6	.	.	16.7
Cn1cc(/C=N\NC(=O)c2cccs2)c2ccccc21	-3.0	-2.7	-1.5	16.7*	0.2	-4.9
Cc1ccccc1Nc1nc(N)nc(CN(C)c2ccccc2)n1	-3.5	0.1	7.2	28.1*	0.8	0.4
COc1ccccc1-c1cccc(-c2nc(C(=O)Nc3nccs3)cc3c2[C@@H](CCO)N(C(=O)CC2CC2)C3)c1	.	.	11.1	.	.	50.9*
Cc1ccc(NC(=O)Nc2cccc([N+](=O)[O-])c2)cc1F	30.2*	23.0*	7.0	.	12.1*	20.0
CCOC(=O)N1CCC(N2C(=O)c3ccccc3C2Nc2c(C)cccc2C)CC1 (stereo not given)	15.9*	-1.7	-1.0	-3.9	-0.5	0.7
CC(=O)OC[C@H]1O[C@H](C#Cc2ccc(C(C)(C)C)cc2)C=C[C@H]1OC(=O)Nc1ccccc1	.	.	-0.5	.	.	1.9
COC(=O)C1=C(C)NC2=C(C(=O)CCC2)C1c1ccc(-c2ccsc2C(=O)OC)o1 (stereo not given)	3.5	1.3	44.7*	0.4	0.2	27.6
COc1ccc(CCN=C(N)NS(=O)(=O)c2ccc(F)cc2)cc1OC	-15.7	.	6.3	26.1*	.	-26.2
COc1ccc(CN=Cc2[nH]c3ccc(Br)c(Cl)c3c2O)cc1	10.1	2.6	-2.6	0.6	1.1	106.5*
O=C(N/N=C/c1sc2ccccc2c1O)c1cccc2ccccc12	12.8	-0.1	7.9	+	0.6	26.9
SMILES	GPR7 antagonist	zfTRPN1 agonist	TAAR1 ag	LANA-H2A inh	TRPML3 ag	TAAR1 antagonist
Nc1ccc2c3c(cccc13)-c1ccccc1-2	.	.	81.7*	.	.	72.1*
Nc1[nH]c(C(=O)c2ccccc2)c(-c2ccccn2)c1C(=O)c1c[nH]c2ccccc12	.	.	0.9	.	.	-12.1
COCC(=O)O[C@]1(CCN(C)CCCc2nc3ccccc3[nH]2)CCc2cc(F)ccc2[C@@H]1C(C)C	.	.	40.9*	0.2	.	40.9
Cc1nc(-c2cccc(NC(=O)c3cccc(S(=O)(=O)N4CCCC4)c3)c2)cs1	.	.	8.9	0.7	.	53.4*
COC(=O)C1=C(C)N(C)C(=NCc2ccc(C(F)(F)F)cc2)NC1c1cccc(F)c1 (stereo not given)	.	.	21.4	.	.	14.2
CCN=C1SC(C(=O)Nc2cccc(C)c2)CC(=O)N1CC (stereo not given)	-3.2	2.2	17.7	-2.4	0.4	62.6*
COc1ccc(CCNc2ccc(N3C(=O)CC(C)C3=O)cc2[N+](=O)[O-])cc1OC (stereo not given)	-5.2	11.6	10.7	-2.5	6.0	49.7*
C[C@@H]1CCCCO[C@H](CN(C)C(=O)C2CCCCC2)[C@@H](C)CN([C@H](C)CO)C(=O)c2cc(NS(=O)(=O)c3cccs3)ccc2O1	.	.	-1.0	.	.	0.5
CN(CC(O)Cn1c2ccccc2c2ccccc21)S(C)(=O)=O (stereo not given)	0.4	1.3	6.5	-2.2	0.8	1.1
O=C(O)c1ccc(Cl)c(S(=O)(=O)Nc2cccc(C(=O)Nc3cccc(C(F)(F)F)c3)c2)c1	9.4	0.1	-0.4	69.6*	0.8	8.2
O=C(Nc1cccn(Cc2ccc(F)cc2)c1=O)NC1CCCCC1	-6.8	1.5	39.1*	0.1	0.9	-8.1
CC(C)=CCc1c(-c2ccc(O)cc2O)oc2c3c(cc(O)c2c1=O)OC(C)(C)C=C3	.	.	.	22.7*	.	.
COc1ccc(/C=C2\SC(=S)N(CC(=O)N(C)C3CCS(=O)(=O)C3)C2=O)cc1 (stereo not given)	7.9	.	0.7	14.1*	.	-8.3
CC(C)(C)c1ccc(C(=O)Cn2cnnc2C#N)cc1	-12.9	.	-4.1	6.1	.	11.4
O=C(NC1CCCC1)C(c1ccccc1)N(Cc1ccc2c(c1)OCO2)C(=O)Cc1cccs1 (stereo not given)	9.9	-1.3	16.6	-0.7	-0.8	50.7*
CCC(C)Sc1cc(-c2nc3cc(C)ccn3c2NC2CCCCC2)ccc1OC (stereo not given)	.	.	10.1	.	.	21.1
Cc1ccc(-n2nc3c(=O)n(C(C)C(=O)NCCC4=CCCCC4)nc(C)c3c2C)cc1 (stereo not given)	1.1	.	37.9*	0.1	.	-3.5
Nc1nc(N)c(Br)c(Nc2ccc(Cl)c(Cl)c2)n1	.	.	46.2*	.	.	-15.1
CC(C)(C)c1ccc(-c2cc(NC(=O)Cc3c[nH]c4ccccc34)ccc2Nc2cccnc2)cc1	.	.	1.4	.	.	-32.1
CN(C(=O)c1cccc(NC(=O)Cc2ccc(NC(=O)C3CCN(C(=O)C4CCCC4)CC3)cc2)c1)C1CCCC1	.	.	-0.1	.	.	-13.4
